A short description of series [1]: Cytotoxicity against rat L6 cells. The class given is cell-based. The method in brief:
(§1)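 Alamar blue-based viability assays were run on bloodstream T. b. rhodesiense STIB900 and on rat skeletal myoblast L6 cells. Podophyllotoxin was the reference drug for L6.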

Series [2] is described as follows: Selectivity index, ratio of CC50 for rat L6 cells to IC50 for Plasmodium falciparum NF54.
Another series concerns Plasmodium falciparum. Nature of the series: Antimicrobial activity against intraerythrocytic stage of Plasmodium falciparum NF54 infected in human erythrocytes by [3H]hypoxanthine incorporation assay. The class given is functional, organism-based. The method in brief: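 Erythrocytic P. falciparum NF54 (chloroquine-sensitive) was tested with a [³H]hypoxanthine incorporation read-out.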

Series [3] relates to Trypanosoma brucei rhodesiense. Nature of the series: Antimicrobial activity against trypomastigote stage of Trypanosoma brucei rhodesiense STIB900 infected in rat L6 cells after 96 hrs by Alamar Blue assay. The class given is functional, organism-based. The settings on record: STIB900, L6, 96 h. The gist of the method: as §1
A general note: The colour change of resazurin is a common sign of viable cells or microbes.

The subject of series [4] is Trypanosoma brucei rhodesiense. Nature of the series: Antimicrobial activity against bloodstream form of Trypanosoma brucei rhodesiense STIB900 infected in acute HAT NMRI mouse model assessed as mean day of relapse at 20 mg/kg, ip administered for 4 days. It counts as functional. The settings on record: route intraperitoneal. The gist of the method:
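Acute-stage mouse model infected with T. b. rhodesiense STIB900, in groups of four mice. Compound was formulated in 100% DMSO and diluted 10-fold in distilled water. It was given on four consecutive days from day 3 post-infection at 0.1 mL/10 g. Three infected mice were left untreated. Parasitaemia was checked in tail-blood smears up to day 60; relapse-free mice were counted as cured. Mean relapse day is the post-infection day of relapse.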

Series [5] in a line: Selectivity index, ratio of CC50 for rat L6 cells to IC50 for Trypanosoma brucei rhodesiense. It counts as functional. The gist of the method: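 Selectivity index was calculated as L6 CC₅₀ divided by the T. b. rhodesiense IC₅₀, both from the Alamar blue assays.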
Series [6] is described as follows: Binding affinity to 5'-biotin-CGAATTCGTCTCCGAATTCG-3' hairpin DNA (unknown origin) after 5 mins by SPR analysis. The gist of the method:
(§2)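 SPR at 25 °C in MES buffer (10 mM MES, 1 mM EDTA, 100 mM NaCl, 0.005% P20, pH 6.25). Biotinylated hairpins were captured on streptavidin chips to about 400 RU, with a blank reference flow cell. A compound dilution series (from 5 mM stocks) was injected at 20 µL/min with 5 min association and 5 min dissociation. Surfaces were regenerated with 200 mM NaCl/10 mM NaOH. Equilibrium constants came from fits to a one- or two-site model.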
(Surface plasmon resonance follows binding to a sensor surface in real time, without labels.)

Series [7] in a line: Binding affinity to 5'-biotin-CATATATATCCCCATATATATG-3' hairpin DNA (unknown origin) after 5 mins by SPR analysis. The method in brief:
as §2

The nature of series [8]: Selectivity ratio of K for 5'-biotin-CGAATTCGTCTCCGAATTCG-3' hairpin DNA (unknown origin) to K for 5'-biotin-CATATATATCCCCATATATATG-3' hairpin DNA (unknown origin).
A short description of series [9]: Binding affinity to 5'-biotin-CGCGCGCGTTTTCGCGCGCG-3' hairpin DNA (unknown origin) hairpin DNA after 5 mins by SPR analysis. The method in brief: as §2
Another series concerns Mus musculus. Nature of the series: Acute toxicity in NMRI mouse infected with bloodstream form of Trypanosoma brucei rhodesiense STIB900 at 20 mg/kg, ip administered for 4 days. The class given is organism-based. Also on record: dose 20 mg/kg, route intraperitoneal. The settings on record: in vivo, 96 h.
Another series relates to Trypanosoma brucei. Nature of the series: Antimicrobial activity against Trypanosoma brucei GVR35 infected in NMRI mouse late stage model at 20 mg/kg, ip administered for 5 days. It counts as functional, organism-based. Also on record: dose 20 mg/kg.
Series [10] relates to Trypanosoma brucei rhodesiense. Nature of the series: Antimicrobial activity against bloodstream form of Trypanosoma brucei rhodesiense STIB900 infected in acute HAT NMRI mouse model assessed as mean day of relapse at 50 mg/kg, po administered for 4 days. The class given is functional.
Series [11] relates to Trypanosoma brucei rhodesiense. Nature of the series: Antimicrobial activity against bloodstream form of Trypanosoma brucei rhodesiense STIB900 infected in acute HAT NMRI mouse model assessed as mean day of relapse at 5 mg/kg, ip administered for 4 days. The class given is functional. The settings on record: route intraperitoneal.

This note sets out measurements from ChEMBL document CHEMBL3259603, “Antiprotozoal activity and DNA binding of N-substituted N-phenylbenzamide and 1,3-diphenylurea bisguanidines” (Eur J Med Chem, 2014).

Active and inactive are the calls of the source. The calls are words filed in the database; no cut-off is given here. Bounds are passed on as bounds.

`CC(C)/N=C(\N)Nc1ccc(NC(=O)c2ccc(N/C(N)=N/C(C)C)cc2)cc1.Cl`: in series [1], the CC50 (usually the concentration that lowers cell viability or growth by half) stood at 103 µM. Also, the “Ratio CC50/IC50” value in series [2] is 231; in series [5] it was 9364. Moreover, the IC50 (usually the concentration at which inhibition is half-maximal) in the series with Plasmodium falciparum came out at 0.446 µM; in series [3], 0.011 µM. Further, the Time in [4] was above 60 days. Moreover, the K in series [6] is 9.8 ×10⁵ /M; in series [7] it was 4 ×10⁵ /M; in series [9], below 1 ×10⁵ /M. Besides, in series [8], the Selectivity ratio came to 2.5.
For `N/C(=N\OCc1ccccc1)Nc1ccc(NC(=O)c2ccc(N/C(N)=N/OCc3ccccc3)cc2)cc1`, half-maximal cytotoxicity in series [1] (CC50) was put at 6.6 µM. For the same compound, the IC50 with Plasmodium falciparum came out at 2.83 µM; in series [3], 3.13 µM.
Turning to `CC(C)/N=C(\N)Nc1ccc(NC(=O)Nc2ccc(N/C(N)=N/C(C)C)cc2)cc1.Cl`, the 50% cytotoxic concentration (CC50) in series [1] is 126 µM. For the same compound, the “Ratio CC50/IC50” value was 288 in series [2] and 2571 in series [5]. Further, the concentration for half-maximal inhibition (IC50) in the series with Plasmodium falciparum was 0.437 µM; in series [3], 0.049 µM. Besides, the Time in series [4] is 10 days. Moreover, the Activity entry in the series on Mus musculus is recorded as “Toxic”.
The compound `CC/N=C(\N)Nc1ccc(NC(=O)Nc2ccc(N/C(N)=N/CC)cc2)cc1.Cl` returned a CC50 in series [1] of 116 µM. Moreover, the “Ratio CC50/IC50” value was found to be 292 in [2] and 1289 in series [5]. Also, the half-maximal inhibitory concentration (IC50) turned out to be 0.397 µM with Plasmodium falciparum and 0.09 µM in [3]. Further, in series [4], the Time was 18.3 days. The K was found to be 0.19 ×10⁵ /M in series [6] and 0.15 ×10⁵ /M in series [7]. For the same compound, the Activity entry with Mus musculus is “Toxic”.
In turn, `N/C(=N\OC1CCCCO1)Nc1ccc(NC(=O)c2ccc(N/C(N)=N/OC3CCCCO3)cc2)cc1` (configuration not stated) came in with a CC50 in [1] of 160 µM. Also, the figures for the IC50 (in the series on Plasmodium falciparum; in [3]) were 42.6 µM and 51.4 µM, respectively.
In series [1], `C/N=C(\N)Nc1ccc(NC(=O)c2ccc(N/C(N)=N/C)cc2)cc1.Cl` had a CC50 of 173 µM. Moreover, the “Ratio CC50/IC50” value in series [2] is 169; in series [5] it was 977. The half-maximal inhibitory concentration (IC50) in the series with Plasmodium falciparum stood at 1.02 µM; in series [3] it was 0.177 µM.
Compound `CC/N=C(\N)Nc1ccc(NC(=O)c2ccc(N/C(N)=N/CC)cc2)cc1.Cl` showed a CC50 in series [1] of 118 µM. Besides, the results for the “Ratio CC50/IC50” value in [2] and in series [5] were 509 and 13111, respectively. The results for the half-maximal inhibitory concentration (IC50) (with Plasmodium falciparum; in series [3]) were 0.232 µM and 0.009 µM, respectively. The Time in series [4] is above 60 days. Further, the K in [6] was 8.1 ×10⁵ /M; in series [7], 5.2 ×10⁵ /M; in [9], below 1 ×10⁵ /M. In addition, the Selectivity ratio in series [8] stood at 1.5.
Consider `Nc1nc(N)nc(Nc2ccc([As]3SCC(CO)S3)cc2)n1` (configuration not stated) [MELARSOPROL], for which the “Ratio CC50/IC50” value in series [5] was above 1000.
For `N=C(N)Nc1ccc(NC(=O)c2ccc(NC(=N)N)cc2)cc1`, in the series on Trypanosoma brucei, the result was inactive. Besides, the Time in series [10] and in series [11] was above 60 days each time.
In series [1], `C/N=C(\N)Nc1ccc(NC(=O)Nc2ccc(N/C(N)=N/C)cc2)cc1.Cl` displayed a half-maximal cytotoxic concentration (CC50) of 177 µM. For the same compound, the entries for the “Ratio CC50/IC50” value in series [2] and in [5] were 922 and 670, respectively. Moreover, the 50% inhibitory concentration (IC50) in the series with Plasmodium falciparum came to 0.192 µM; in series [3], 0.264 µM.
The compound `N/C(=N\O)Nc1ccc(NC(=O)c2ccc(N/C(N)=N/O)cc2)cc1` had a cytotoxic concentration (CC50) in [1] of 100 µM. Further, the IC50 in the series with Plasmodium falciparum came to 3.58 µM; in series [3] it was 4.88 µM.
On the same counts, the results for `CO/N=C(\N)Nc1ccc(NC(=O)c2ccc(N/C(N)=N/OC)cc2)cc1` are 141 µM, 7.49 µM and 56 µM.
